For test [1], the target named is T1, Hepatocyte growth factor activator serine protease (Homo sapiens, UniProt Q04756).
T1 sequence (Q04756 whole entry): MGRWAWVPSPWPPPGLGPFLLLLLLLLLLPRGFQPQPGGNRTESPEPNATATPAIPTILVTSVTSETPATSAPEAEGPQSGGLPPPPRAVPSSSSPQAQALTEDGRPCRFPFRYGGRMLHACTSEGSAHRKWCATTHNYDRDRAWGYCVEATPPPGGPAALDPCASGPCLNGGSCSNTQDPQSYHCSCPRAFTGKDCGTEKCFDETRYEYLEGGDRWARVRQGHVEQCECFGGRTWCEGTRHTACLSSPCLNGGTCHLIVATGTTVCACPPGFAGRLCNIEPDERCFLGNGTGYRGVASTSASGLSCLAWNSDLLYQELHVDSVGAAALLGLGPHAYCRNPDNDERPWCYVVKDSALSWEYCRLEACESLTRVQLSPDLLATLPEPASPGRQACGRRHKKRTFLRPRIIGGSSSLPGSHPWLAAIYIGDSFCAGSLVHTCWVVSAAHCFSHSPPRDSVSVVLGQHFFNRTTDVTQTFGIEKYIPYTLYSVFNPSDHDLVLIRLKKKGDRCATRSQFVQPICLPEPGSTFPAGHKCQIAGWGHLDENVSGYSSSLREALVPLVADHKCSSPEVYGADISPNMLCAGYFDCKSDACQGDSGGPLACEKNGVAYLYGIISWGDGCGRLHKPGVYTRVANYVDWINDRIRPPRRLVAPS
The test can be described thus: Inhibition of recombinant HGFA serine protease domain (unknown origin) using Boc-QLR-AMC as substrate preincubated for 30 mins followed by substrate addition by fluorescence based assay. In a few lines: (§1)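 Fluorogenic kinetic protease assay: Boc-QLR-AMC substrate for HGFA, Boc-QAR-AMC for hepsin. Each inhibitor was tested at eleven concentrations, pre-incubated with the protease, and then substrate was added. Release of fluorescent product was followed kinetically over one hour, and IC50 was taken from the concentration-dependent inhibition of proteolysis.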

The target of another test is Coagulation factor X (Homo sapiens, UniProt P00742). The test can be described thus: Inhibition of recombinant factor Xa (unknown origin) using Bz-Ile-Glu-Gly-Arg-pNA as substrate preincubated for 30 mins followed by substrate addition by chromogenic assay.
In another test the target is Prothrombin (Homo sapiens, UniProt P00734). In words: Inhibition of recombinant thrombin (unknown origin) using D-Phe-Pip-Arg-pNA as substrate preincubated for 30 mins followed by substrate addition by chromogenic assay.
In test [2] the target is T2, Suppressor of tumorigenicity 14 protein (Homo sapiens, UniProt Q9Y5Y6).
T2 sequence (Q9Y5Y6 whole entry): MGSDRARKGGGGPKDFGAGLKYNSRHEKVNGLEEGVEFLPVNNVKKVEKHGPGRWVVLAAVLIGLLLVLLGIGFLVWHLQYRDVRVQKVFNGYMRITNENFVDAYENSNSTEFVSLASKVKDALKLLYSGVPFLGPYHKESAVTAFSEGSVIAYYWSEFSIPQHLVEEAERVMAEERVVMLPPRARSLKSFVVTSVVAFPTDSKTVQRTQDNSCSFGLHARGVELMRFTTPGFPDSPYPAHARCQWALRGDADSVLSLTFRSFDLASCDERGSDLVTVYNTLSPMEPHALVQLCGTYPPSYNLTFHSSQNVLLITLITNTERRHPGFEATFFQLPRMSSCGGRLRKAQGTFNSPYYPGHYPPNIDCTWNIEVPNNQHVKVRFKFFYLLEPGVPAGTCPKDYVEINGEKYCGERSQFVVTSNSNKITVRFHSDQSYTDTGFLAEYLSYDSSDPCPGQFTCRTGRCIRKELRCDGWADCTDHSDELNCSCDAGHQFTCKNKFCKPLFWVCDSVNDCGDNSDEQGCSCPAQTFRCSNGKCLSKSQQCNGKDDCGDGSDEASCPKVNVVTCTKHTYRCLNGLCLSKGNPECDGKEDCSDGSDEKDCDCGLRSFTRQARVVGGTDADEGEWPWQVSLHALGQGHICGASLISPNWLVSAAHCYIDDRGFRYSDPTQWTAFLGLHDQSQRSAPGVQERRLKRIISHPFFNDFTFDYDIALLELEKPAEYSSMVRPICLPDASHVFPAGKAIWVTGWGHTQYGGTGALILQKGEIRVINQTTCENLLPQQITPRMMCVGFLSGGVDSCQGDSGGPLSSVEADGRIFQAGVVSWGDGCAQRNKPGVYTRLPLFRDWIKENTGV
In words: Inhibition of recombinant human N-terminal met-His6-tagged matriptase catalytic domain (Gly596 to Val855 residues) expressed in Escherichia coli using Boc-QAR-AMC as substrate preincubated for 30 mins followed by substrate addition by fluorescence based assay.

The target in another test is Serine protease hepsin (Homo sapiens, UniProt P05981). The test can be described thus: Inhibition of recombinant human C-terminal 10-His tagged hepsin (Arg45 to Leu417) expressed in mouse myeloma cells using Boc-QAR-AMC as substrate preincubated for 30 mins followed by substrate addition by fluorescence based assay. Summed up: as §1

Where only a bound is given, the exact number is not on record here.

In general, IC50 refers to the point on the concentration scale where inhibition reaches its midpoint.

Sequence of Serine protease hepsin (P05981 1-162 limits assumed): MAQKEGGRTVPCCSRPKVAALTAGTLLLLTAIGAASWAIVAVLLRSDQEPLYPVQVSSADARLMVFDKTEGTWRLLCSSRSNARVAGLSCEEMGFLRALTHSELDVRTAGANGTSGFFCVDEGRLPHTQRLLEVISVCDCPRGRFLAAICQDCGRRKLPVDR
Sequence of Serine protease hepsin (P05981 163-417 limits assumed): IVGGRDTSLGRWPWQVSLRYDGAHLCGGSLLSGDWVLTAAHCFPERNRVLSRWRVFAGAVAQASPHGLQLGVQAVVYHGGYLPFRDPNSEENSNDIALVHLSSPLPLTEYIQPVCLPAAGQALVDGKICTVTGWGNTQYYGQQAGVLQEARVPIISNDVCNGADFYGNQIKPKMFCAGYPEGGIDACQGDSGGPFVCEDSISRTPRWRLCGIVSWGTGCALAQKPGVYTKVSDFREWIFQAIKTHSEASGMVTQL
Sequence of Coagulation factor X (P00742 41-179 limits assumed): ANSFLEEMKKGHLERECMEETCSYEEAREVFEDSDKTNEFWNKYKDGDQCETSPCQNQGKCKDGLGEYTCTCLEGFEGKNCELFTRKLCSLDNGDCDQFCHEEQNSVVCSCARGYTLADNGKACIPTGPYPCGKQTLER
Sequence of Coagulation factor X (P00742 235-488 limits assumed): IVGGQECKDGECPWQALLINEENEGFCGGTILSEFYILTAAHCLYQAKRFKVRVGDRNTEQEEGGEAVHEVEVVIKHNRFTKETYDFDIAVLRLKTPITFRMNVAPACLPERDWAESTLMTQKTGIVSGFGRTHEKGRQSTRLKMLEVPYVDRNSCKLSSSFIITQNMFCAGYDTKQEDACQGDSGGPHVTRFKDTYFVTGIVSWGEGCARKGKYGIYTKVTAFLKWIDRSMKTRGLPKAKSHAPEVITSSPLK

Regarding `CC(C)C[C@H](NC(=O)OC1CCN(S(=O)(=O)c2ccc([N+](=O)[O-])cc2[N+](=O)[O-])CC1)C(=O)N[C@@H](CCCNC(=N)N)C(=O)c1nc2ccccc2s1`, the IC50 in test [1] was greater than 20 µM.
Consider `CCS(=O)(=O)N1CCC(OC(=O)N[C@@H](CC(C)C)C(=O)N[C@@H](CCCNC(=N)N)C(=O)c2nc3ccccc3s2)CC1`, for which the IC50 (in test [1]; on Coagulation factor X; at Prothrombin) was greater than 20 µM each time.
Consider `CC(=O)N[C@@H](CO)C(=O)N[C@@H](CCCCN)C(=O)N[C@@H](CC(C)C)C(=O)N[C@@H](CCCNC(=N)N)C(=O)c1nc2ccccc2s1`, for which, on Prothrombin, the IC50 was greater than 20 µM.
Still for that read-out and setting: the result for `CC(=O)N[C@@H](CCCCN)C(=O)N[C@@H](CCC(N)=O)C(=O)N[C@@H](CC(C)C)C(=O)N[C@@H](CCCNC(=N)N)C(=O)c1nc2ccccc2s1` reads greater than 20 µM.
Regarding `CC(=O)N1CCC(OC(=O)N[C@@H](CC(C)C)C(=O)N[C@@H](CCCNC(=N)N)C(=O)c2nc3ccccc3s2)CC1`, in test [1], the IC50 is greater than 20 µM.
Consider `CC(C)C[C@H](NC(=O)OC1CCN(S(=O)(=O)c2ccccc2)CC1)C(=O)N[C@@H](CCCNC(=N)N)C(=O)c1nc2ccccc2s1`, for which the IC50 on Coagulation factor X and on Prothrombin was greater than 20 µM each time.
For the molecule `CC(C)C[C@H](NC(=O)OC(c1ccccc1)C1CCNCC1)C(=O)N[C@@H](CCCNC(=N)N)C(=O)c1nc2ccccc2s1` (some centres not stated), the IC50 at Coagulation factor X and at Prothrombin was greater than 20 µM each time.
For `Cc1cc(C)c(S(=O)(=O)N2CCC(OC(=O)N[C@@H](CC(C)C)C(=O)N[C@@H](CCCNC(=N)N)C(=O)c3nc4ccccc4s3)CC2)c(C)c1`, in test [2], the IC50 was greater than 20 µM.
As for `CC(C)C[C@H](NC(=O)OC1(Cc2ccccc2)CCNCC1)C(=O)N[C@@H](CCCNC(=N)N)C(=O)c1nc2ccccc2s1`, the IC50 at Serine protease hepsin is 0.0006 µM; in test [2], 0.03 µM; in test [1], 1.2 µM; at Coagulation factor X it was 6.5 µM; at Prothrombin it was greater than 20 µM.
Taken in the same sequence, the figures for `CC1CN(CC2CCN(Cc3ccccc3)CC2)C(=O)N(c2cccc(C(=N)N)c2)C1` (configuration not stated) were 1.9 µM, 3.2 µM, 20 µM, 0.38 µM and 11.6 µM.
For the molecule `N=C(N)c1cccc(C[C@H](NS(=O)(=O)c2ccc3ccccc3c2)C(=O)N2CCN(C(=O)NCc3ccc(Br)cc3)CC2)c1`, the IC50 came out at 0.09 µM at Serine protease hepsin, 8.4 µM in test [2] and 30 µM in test [1].
With `CC(C)C[C@H](NC(=O)OC1CCN(S(=O)(=O)c2cccc(F)c2)CC1)C(=O)N[C@@H](CCCNC(=N)N)C(=O)c1nc2ccccc2s1`, the IC50 in test [1] is greater than 20 µM.
The same measure, in the same setting: the result for `CC(=O)N1CCC(CCc2ccccc2)(OC(=O)N[C@@H](CC(C)C)C(=O)N[C@@H](CCCNC(=N)N)C(=O)c2nc3ccccc3s2)CC1` reads greater than 20 µM.
Regarding `CC(C)C[C@H](NC(=O)OC1(c2ccccc2)CCNCC1)C(=O)N[C@@H](CCCNC(=N)N)C(=O)c1nc2ccccc2s1`, the IC50 on Prothrombin was greater than 20 µM.
For the molecule `CC(C)c1cc(C(C)C)c(S(=O)(=O)N[C@@H](Cc2cccc(C(=N)N)c2)C(=O)N2CCN(C(=O)C3CCNCC3)CC2)c(C(C)C)c1`, the values for the IC50 (at Serine protease hepsin; in test [1]) were 14 µM and 11 µM, respectively.
With `N=C(N)NCCC[C@H](NC(=O)[C@H](CC1CCCCC1)NC(=O)OC1(c2ccccc2)CCNCC1)C(=O)c1nc2ccccc2s1`, the IC50 (in test [1]; at Prothrombin) was greater than 20 µM throughout.
